Measured values: paper PMC5884014 (Neoplasia (New York, N.Y.), 2017)

Tests used:
[1] = test system: HexA-rev and HexB-rev fragments; assay: Guanine-N7 alkylation, Maxam-Gilbert method; format: binding; conditions: 3'-end-labeled DNA, 37°C, 2 h, pH 7.4
Summary of the method: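 Sixty-four symmetrical hexanucleotide fragments (HexA-rev, HexB-rev) were 3′-end-labelled, gel-purified on polyacrylamide, and reacted with the test compound. Guanine-N7 alkylation sites were mapped by the Maxam-Gilbert method. A weighted consensus sequence logo was generated with Seq2Logo 3.4.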

FHC = assay: Cytotoxicity assay; format: cell-based, human; conditions: 72 h
HCT116 = assay: Cytotoxicity assay; format: cell-based, human
RKO = assay: Cytotoxicity assay; format: cell-based, human; conditions: 72 h
LS174T = assay: Cytotoxicity assay; format: cell-based, human; conditions: 72 h
LoVo = assay: Cytotoxicity assay; format: cell-based, human; conditions: 72 h
Colo205 = assay: Cytotoxicity assay; format: cell-based, human
DLD-1 = assay: Cytotoxicity assay; format: cell-based, human
HT-29 = assay: Cytotoxicity assay; format: cell-based, human
SW620 = assay: Cytotoxicity assay; format: cell-based, human
RKO-E6 = assay: Cytotoxicity assay; format: cell-based, human; conditions: RKO-E6 (p53-KO), 72 h
H3347 = assay: Cytotoxicity assay; format: cell-based, human; conditions: H3347, 72 h
Caco-2 = assay: Cytotoxicity assay; format: cell-based; conditions: Homo sapiens, Caco-2, 72 h

CN(C)CCNC(=O)c1cccc(NC(=O)Nc2ccc(N(CCCl)CCCl)cc2)c1.Cl [BO-1055]
consensus sequence / binding pattern of guanine-N7 alkylation [1]: no distinct binding sequence

N.N.[Cl][Pt][Cl] [Cisplatin, cisplatin]
IC50 (FHC; FHC normal fetal colonic epithelial cells): 21 ± 2.03 µM | IC50 (HCT116; HCT116 (p53-WT), 72 h): 3.42 ± 0.36 µM | IC50 (RKO; RKO (p53-WT)): 26.3 ± 3.28 µM | IC50 (LS174T; LS174T (p53-WT)): 8.48 ± 2.74 µM | IC50 (LoVo; LoVo (p53-WT)): 6.38 ± 2.18 µM | IC50 (Colo205; Colo205 (p53-WT), 72 h): 11.1 ± 1.27 µM | IC50 (DLD-1; DLD-1 (p53-MT), 72 h): 29.6 ± 6.42 µM | IC50 (HT-29; HT-29 (p53-MT), 72 h): 5.99 ± 1.22 µM | IC50 (SW620; SW620 (p53-MT), 72 h): 0.91 ± 0.27 µM | IC50 (RKO-E6): 24.8 ± 7.71 µM | IC50 (H3347): 12.2 ± 0.64 µM

Cc1ccc(Nc2c3ccccc3nc3c(C)cccc23)cc1NC(=O)Nc1ccc(N(CCCl)CCCl)cc1 [BO-1051]
consensus sequence / binding pattern of guanine-N7 alkylation [1]: no distinct binding sequence

CCc1c2c(nc3ccc(OC(=O)N4CCC(N5CCCCC5)CC4)cc13)-c1cc3c(c(=O)n1C2)COC(=O)[C@]3(O)CC [Irinotecan, irinotecan]
IC50 (FHC; Homo sapiens, FHC): > 100 µM | IC50 (HCT116; Homo sapiens, HCT-116, 72 h): 1.38 ± 0.49 µM | IC50 (RKO; Homo sapiens, RKO): 2.63 ± 1.05 µM | IC50 (LS174T; Homo sapiens, LS174T): 1.36 ± 0.33 µM | IC50 (LoVo; Homo sapiens, LoVo): 9.69 ± 1.68 µM | IC50 (Colo205; Homo sapiens, COLO 205, 72 h): 2.49 ± 0.48 µM | IC50 (DLD-1; Homo sapiens, DLD-1, 72 h): 1.72 ± 0.35 µM | IC50 (HT-29; Homo sapiens, HT-29, 72 h): 4.19 ± 0.29 µM | IC50 (SW620; Homo sapiens, SW-620, 72 h): 0.32 ± 0.1 µM | IC50 (Caco-2): 21.3 ± 7.34 µM | IC50 (H3347; Homo sapiens): 2.93 ± 0.68 µM
